{"source": "paper PMC5318329", "about": "(Drugs in R&D, 2016)", "key": {"C-reactive protein (CRP)": {"system": "C-reactive protein (CRP)", "details": "later time points (e.g. 72 h post dose), all dilmapimod dose levels; cited from earlier work"}, "[1]": {"type": "in vivo, human", "outline": "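Non-head-injury trauma patients randomised within 24–26 h of injury; daily IV infusion over 4 h or 24 h for 3 days. Plasma sampled pre-dose and serially after the first and third doses. Protein precipitation, then HPLC–MS/MS (LLOQ 0.1 ng/mL, ULOQ 100 ng/mL); NQ set missing, outliers excluded. NONMEM mixed-effects three-compartment model with first-order elimination; BMI power covariate centred at 27.4 kg/m2.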"}, "[2]": {"type": "in vivo, human", "details": "intravenous infusion up to 10 mg, 3 consecutive days"}, "IL-6": {"system": "IL-6", "details": "cited from earlier work"}, "[3]": {"details": "final three-compartment population PK model, IV infusion"}, "[4]": {"details": "power model, covariate centred to population mean 27.4 kg/m^2"}}, "data": [{"smiles": "Cc1cc(F)ccc1-c1nc(NC(CO)CO)nc2c1ccc(=O)n2-c1c(F)cccc1F", "note": "[Dilmapimod]", "values": [{"measurement": "CRP levels relative to placebo (exploratory analyses)", "setting": "C-reactive protein (CRP)", "value": "trend of lower levels of CRP"}, {"measurement": "Dose proportionality of plasma concentration", "setting": "[1]; IV infusion 3, 7.5 mg over 4 h, 7.5, 10 mg over 24 h", "value": "increased approximately proportionally to the increase in dose"}, {"measurement": "Terminal half-life", "setting": "[1]; calculated based on typical value of CL, Vc, V2, V3, Q1 and Q2", "value": 16, "unit": "h"}, {"measurement": "Q1 (inter-compartmental clearance), typical value", "setting": "[1]; [3]", "value": 28.2, "unit": "L/h"}, {"measurement": "Q2 (inter-compartmental clearance), typical value", "setting": "[1]; [3]", "value": 5.7, "unit": "L/h"}, {"measurement": "V2 (volume of distribution of peripheral compartment), typical value", "setting": "[1]; [3]", "value": 35.9, "unit": "L"}, {"measurement": "V3 (volume of distribution of peripheral compartment), typical value", "setting": "[1]; [3]", "value": 115.6, "unit": "L"}, {"measurement": "Vc (volume of distribution of the central compartment), typical value", "setting": "[1]; [3]", "value": 8.1, "unit": "L"}, {"measurement": "Clearance lower than in typical patient", "setting": "[1]; patients with BMI of 23 kg/m^2 (mean - SD) vs typical patient (27.4 kg/m^2)", "value": "about 21%"}, {"measurement": "Clearance higher than in typical patient", "setting": "[1]; patients with BMI of 32 kg/m^2 (mean + SD) vs typical patient (27.4 kg/m^2)", "value": "~23", "unit": "%"}, {"measurement": "BMI covariate on CL (power model exponent)", "setting": "[1]; [4]", "value": 1.36}, {"measurement": "BMI covariate on Q2 (power model exponent)", "setting": "[1]; [4]", "value": 2.42}, {"measurement": "Vss (steady-state volume of distribution) = Vc + V2 + V3", "setting": "[1]; sum of Vc, V2 and V3 of the final population PK model", "value": 160, "unit": "L"}, {"measurement": "Tolerability", "setting": "[2]", "value": "generally well tolerated"}, {"measurement": "IL-6 levels relative to placebo (exploratory analyses)", "setting": "IL-6; 24 h post dose, all dilmapimod dose levels", "value": "trend of lower levels of IL-6"}, {"measurement": "Ratios of IL-6 relative to placebo", "setting": "IL-6; continuous infusion of 10 mg/24 h, up to 72 h post dose", "value": "below 1"}, {"measurement": "Overall effect of dilmapimod on IL-6 levels in PK/PD modelling", "setting": "IL-6; similar PK/PD modelling approach on IL-6 data", "value": "not revealed"}]}]}
